These results are taken from ChEMBL document CHEMBL2401679, “Synthesis and on-target antibacterial activity of novel 3-elongated arylalkoxybenzamide derivatives as inhibitors of the bacterial cell division protein FtsZ” (2013).

In assay [1] the test system is Staphylococcus aureus. Put plainly: Ratio of compound MIC to 3-MBA MIC for penicillin-resistant Staphylococcus aureus clinical isolate. The class given is functional.
Assay [2] has as its system Staphylococcus aureus. Put plainly: Ratio of compound MIC to 3-MBA MIC for penicillin-susceptible Staphylococcus aureus ATCC 25923. The class given is functional.
Assay [3] relates to Bacillus subtilis. The assay can be described thus: Ratio of compound MIC to 3-MBA MIC for penicillin-susceptible Bacillus subtilis ATCC 9372. It is filed as functional.
In the next assay the test system is Streptococcus pyogenes. The assay can be described thus: Antibacterial activity against penicillin-susceptible Streptococcus pyogenes after 24 hrs by broth microdilution method. It is filed as functional. In a few lines: (§1)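 MIC by broth microdilution following the NCCLS standard method. Test strains were penicillin-susceptible: B. subtilis ATCC9372, S. aureus ATCC25923, S. pneumoniae ATCC49619 and Streptococcus pyogenes PS.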

The subject of another assay is Streptococcus pneumoniae. The assay can be described thus: Antibacterial activity against penicillin-susceptible Streptococcus pneumoniae ATCC 49619 after 24 hrs by broth microdilution method. The class given is functional. The conditions noted are these: ATCC 49619, 24 h. A digest of the protocol:
as §1
On the technique in general: In broth dilution the organism is exposed to a series of concentrations in liquid medium.

For assay [4], the system named is Staphylococcus aureus. Put plainly: Antibacterial activity against penicillin-resistant Staphylococcus aureus clinical isolate after 24 hrs by broth microdilution method. The class given is functional. In a few lines: (§2)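 MIC by standard broth microdilution following NCCLS recommendations. S. aureus ATCC29213 is a […] strain. The S. aureus PR strain is a penicillin-resistant clinical isolate that has not been characterized. The MIC was taken as the in vitro antibacterial activity value.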

The subject of assay [5] is Staphylococcus aureus. Put plainly: Antibacterial activity against penicillin-susceptible Staphylococcus aureus ATCC 25923 after 24 hrs by broth microdilution method. The class given is functional. The conditions noted are these: ATCC 25923, 24 h. A digest of the protocol:
as §1

The subject of assay [6] is Staphylococcus aureus. The assay can be described thus: Antibacterial activity against […] Staphylococcus aureus ATCC 29213 after 24 hrs by broth microdilution method. It is filed as functional. The settings on record: ATCC 29213, 24 h. A digest of the protocol: as §2
Assay [7] concerns Bacillus subtilis. The assay can be described thus: Antibacterial activity against penicillin-susceptible Bacillus subtilis ATCC 9372 after 24 hrs by broth microdilution method. It is filed as functional. The settings on record: ATCC 9372, 24 h. A digest of the protocol: as §1
Assay [8] concerns Staphylococcus aureus. Put plainly: Inhibition of cell division in penicillin-susceptible Staphylococcus aureus ATCC 25923 assessed as lowest concentration required to ballooning after 5 hrs by phase-contrast light microscopy analysis. The class given is functional. In a few lines:
(§3)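 Cell morphology of B. subtilis ATCC9372 or S. aureus ATCC25923 was examined by phase-contrast light microscopy. The value recorded is the lowest compound concentration at which B. subtilis filamentation or S. aureus ballooning appeared. This is taken as on-target cell division inhibition.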

The subject of assay [9] is Bacillus subtilis. The assay can be described thus: Inhibition of cell division in penicillin-susceptible Bacillus subtilis ATCC 9372 assessed as lowest concentration required to filamentation after 5 hrs by phase-contrast light microscopy analysis. It is filed as functional. In a few lines:
as §3

The test system of assay [10] is Staphylococcus aureus. The assay can be described thus: Inhibition of cell division in penicillin-susceptible Staphylococcus aureus ATCC 25923 at 2048 to 4096 ug/ml after 5 hrs by phase-contrast light microscopy analysis. The class given is functional, organism-based.
In assay [11] the test system is Bacillus subtilis. The assay can be described thus: Inhibition of cell division in penicillin-susceptible Bacillus subtilis ATCC 9372 at 2048 to 4096 ug/ml after 5 hrs by phase-contrast light microscopy analysis. The class given is functional, organism-based.
Assay [12] deals with Bacillus subtilis. The assay can be described thus: Ratio of compound to 3-MBA for inhibition of cell division in penicillin-susceptible Bacillus subtilis ATCC 9372. It is filed as functional.

In brackets after ≈: the same amount, converted by molar mass. Activity calls are given as the source filed them. The calls are words filed in the database; no cut-off is given here.

The MIC is the least concentration at which growth counts as inhibited. A low value points to inhibition by little substance.

As to `NC(=O)c1cccc(OCCCCBr)c1`, the Ratio is 512 in the assay with Staphylococcus aureus [1], 256 in the assay with Staphylococcus aureus [2] and 256 in the assay with Bacillus subtilis [3]. The MIC was > 128 µg/mL in the assay on Streptococcus pyogenes; > 128 µg/mL with Streptococcus pneumoniae; 8 µg/mL (≈ 29.4 µM) against Staphylococcus aureus [4]; 8 µg/mL (≈ 29.4 µM) with Staphylococcus aureus [5]; 8 µg/mL (≈ 29.4 µM) with Staphylococcus aureus [6]; 16 µg/mL (≈ 58.8 µM) with Bacillus subtilis [7]. The INH in the assay with Staphylococcus aureus [8] and in the assay with Bacillus subtilis [9] was 8 µg/mL each time.

For the molecule `NC(=O)c1cccc(OCCCCCl)c1`, the Ratio in the assay on Staphylococcus aureus [1] is given as 512; in the assay with Staphylococcus aureus [2], 256. Also, the MIC against Streptococcus pyogenes was > 128 µg/mL; in the assay on Streptococcus pneumoniae, > 128 µg/mL; in the assay with Staphylococcus aureus [4], 8 µg/mL (≈ 35.1 µM); with Staphylococcus aureus [5], 8 µg/mL (≈ 35.1 µM); in the assay with Staphylococcus aureus [6], 8 µg/mL (≈ 35.1 µM); in the assay on Bacillus subtilis [7] it was 32 µg/mL (≈ 141 µM). Moreover, the INH with Staphylococcus aureus [8] was 32 µg/mL; in the assay with Bacillus subtilis [9], 16 µg/mL.

Take `CCCCOCCCCCOc1cccc(C(N)=O)c1`: the Ratio in the assay on Staphylococcus aureus [2] is listed as 256; in the assay with Bacillus subtilis [3] it was 512. Also, the MIC is > 128 µg/mL with Streptococcus pyogenes; > 128 µg/mL in the assay on Streptococcus pneumoniae; 8 µg/mL (≈ 28.6 µM) against Staphylococcus aureus [4]; 8 µg/mL (≈ 28.6 µM) with Staphylococcus aureus [5]; 4 µg/mL (≈ 14.3 µM) in the assay on Staphylococcus aureus [6]; 8 µg/mL (≈ 28.6 µM) in the assay with Bacillus subtilis [7]. Besides, the results for the INH in the assay on Staphylococcus aureus [8] and in the assay with Bacillus subtilis [9] were 16 µg/mL and 8 µg/mL, respectively.

Turning to `Cc1nc2ccccc2n1CCCCOc1cccc(C(N)=O)c1`, the inhibition entry in the assay with Staphylococcus aureus [10] and in the assay with Bacillus subtilis [11] was “inactive” each time. Further, the MIC in the assay on Streptococcus pyogenes is > 128 µg/mL; against Streptococcus pneumoniae it was > 128 µg/mL; in the assay on Staphylococcus aureus [4], > 128 µg/mL; against Staphylococcus aureus [5], 1020 µg/mL (≈ 3170 µM); in the assay on Staphylococcus aureus [6] it was > 128 µg/mL; in the assay on Bacillus subtilis [7], 1020 µg/mL (≈ 3170 µM).

In the case of `NC(=O)c1cccc(OCCCCn2cncn2)c1`, in the assay on Bacillus subtilis [11], the inhibition entry is “inactive”. The MIC is > 128 µg/mL with Streptococcus pyogenes; > 128 µg/mL against Streptococcus pneumoniae; > 128 µg/mL in the assay with Staphylococcus aureus [4]; 1020 µg/mL (≈ 3930 µM) with Staphylococcus aureus [5]; > 128 µg/mL in the assay on Staphylococcus aureus [6]; 1020 µg/mL (≈ 3930 µM) in the assay with Bacillus subtilis [7]. Moreover, the INH in the assay with Staphylococcus aureus [8] is 1024 µg/mL.

With `NC(=O)c1cccc(OCCCCCCCl)c1`, the values for the Ratio in the assay on Bacillus subtilis [3] and with Bacillus subtilis [12] were 256 and 128, respectively. In addition, the MIC is > 128 µg/mL in the assay with Streptococcus pyogenes; > 128 µg/mL in the assay on Streptococcus pneumoniae; 32 µg/mL (≈ 125 µM) against Staphylococcus aureus [4]; 32 µg/mL (≈ 125 µM) with Staphylococcus aureus [5]; 64 µg/mL (≈ 250 µM) with Staphylococcus aureus [6]; 16 µg/mL (≈ 62.6 µM) in the assay with Bacillus subtilis [7]. Moreover, the INH in the assay with Staphylococcus aureus [8] was found to be 32 µg/mL; with Bacillus subtilis [9] it was 4 µg/mL.

Turning to `COc1cccc(C(N)=O)c1`, the inhibition entry in the assay with Staphylococcus aureus [10] was “inactive”. Besides, the MIC in the assay on Streptococcus pyogenes is > 128 µg/mL; in the assay on Streptococcus pneumoniae, > 128 µg/mL; with Staphylococcus aureus [4], 4100 µg/mL (≈ 27100 µM); with Staphylococcus aureus [5], 2050 µg/mL (≈ 13500 µM); against Staphylococcus aureus [6], 2050 µg/mL (≈ 13500 µM); against Bacillus subtilis [7] it was 4100 µg/mL (≈ 27100 µM). The INH with Bacillus subtilis [9] is 512 µg/mL.

On to `NC(=O)c1cccc(OCCSc2nc3ccccc3s2)c1`, for which the MIC in the assay on Streptococcus pyogenes was > 128 µg/mL; in the assay with Streptococcus pneumoniae, > 128 µg/mL; with Staphylococcus aureus [4], > 128 µg/mL; against Staphylococcus aureus [5], 2050 µg/mL (≈ 6200 µM); with Staphylococcus aureus [6], > 128 µg/mL; against Bacillus subtilis [7], 32 µg/mL (≈ 96.8 µM). Also, the INH in the assay with Staphylococcus aureus [8] worked out at 1024 µg/mL; in the assay with Bacillus subtilis [9] it was 16 µg/mL.

Consider `COc1ccc(OCCCCOc2cccc(C(N)=O)c2)cc1`, for which, in the assay with Staphylococcus aureus [10], the inhibition entry was “inactive”. The MIC was > 128 µg/mL against Streptococcus pyogenes; > 128 µg/mL against Streptococcus pneumoniae; > 128 µg/mL in the assay with Staphylococcus aureus [4]; 4100 µg/mL (≈ 13000 µM) in the assay on Staphylococcus aureus [5]; > 128 µg/mL against Staphylococcus aureus [6]; 1020 µg/mL (≈ 3250 µM) against Bacillus subtilis [7]. In addition, the INH with Bacillus subtilis [9] was 32 µg/mL.

For the molecule `CCOCCCCCOc1cccc(C(N)=O)c1`, the MIC is > 128 µg/mL against Streptococcus pyogenes; > 128 µg/mL against Streptococcus pneumoniae; 64 µg/mL (≈ 255 µM) in the assay with Staphylococcus aureus [4]; 64 µg/mL (≈ 255 µM) against Staphylococcus aureus [5]; 64 µg/mL (≈ 255 µM) against Staphylococcus aureus [6]; 64 µg/mL (≈ 255 µM) in the assay with Bacillus subtilis [7]. Moreover, the values for the INH in the assay on Staphylococcus aureus [8] and in the assay with Bacillus subtilis [9] were 128 µg/mL and 64 µg/mL, respectively.
